# Most compounds without a hit are left out; they make up all but 2.2% or so of the library.
# GalR3 antagonist: GalR3 antagonists in HEK293 cells, primary screen, cell-based, fluorescence readout | 360,000 compounds, 0.44% hits | HEK293 GalR3-CNG cAMP membrane potential fluorescence; galR3 body fused to GalR1 C-terminus | inhibition, % at 3 µM | Galanin receptor type 3 (Homo sapiens), O60755;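 active = inhibition above the screen-wide average plus 3 SD, cut at about 13% in these data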;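 also: forskolin and galanin both at EC90 stimulate the cells; cAMP rise reported by CNG channel membrane potential dye signal; 0% = forskolin plus galanin with DMSO and 100% = forskolin alone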
# Target sequence (O60755 1-299 limits assumed): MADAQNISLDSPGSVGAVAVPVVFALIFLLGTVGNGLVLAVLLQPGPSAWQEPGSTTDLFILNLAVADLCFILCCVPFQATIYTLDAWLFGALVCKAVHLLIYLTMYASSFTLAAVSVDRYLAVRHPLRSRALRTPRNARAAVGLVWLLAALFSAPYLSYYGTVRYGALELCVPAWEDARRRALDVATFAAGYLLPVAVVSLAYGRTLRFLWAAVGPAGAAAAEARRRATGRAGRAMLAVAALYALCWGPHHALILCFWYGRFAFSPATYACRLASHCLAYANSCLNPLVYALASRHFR
# NR2E3 ag-1: inhibitors of NR2E3-RetCOR corepressor binding, primary screen, NR2E3 agonist project, biochemical, TR-FRET, GST-NR2E3, biotin-RetCOR; AID 2300, 2010; inhibition of corepressor binding, % at 4.78 µM; 1536-well; 320,000 compounds, 0.12% hits;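 active = percent inhibition above the cutoff of mean plus 3 SD of all tested compounds, set per screening campaign, cut at about 20% in these data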;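 also: 0% = DMSO wells and 100% = biotin wells as full block of FRET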
# Target sequence (Q9Y5X4 whole entry, looked up): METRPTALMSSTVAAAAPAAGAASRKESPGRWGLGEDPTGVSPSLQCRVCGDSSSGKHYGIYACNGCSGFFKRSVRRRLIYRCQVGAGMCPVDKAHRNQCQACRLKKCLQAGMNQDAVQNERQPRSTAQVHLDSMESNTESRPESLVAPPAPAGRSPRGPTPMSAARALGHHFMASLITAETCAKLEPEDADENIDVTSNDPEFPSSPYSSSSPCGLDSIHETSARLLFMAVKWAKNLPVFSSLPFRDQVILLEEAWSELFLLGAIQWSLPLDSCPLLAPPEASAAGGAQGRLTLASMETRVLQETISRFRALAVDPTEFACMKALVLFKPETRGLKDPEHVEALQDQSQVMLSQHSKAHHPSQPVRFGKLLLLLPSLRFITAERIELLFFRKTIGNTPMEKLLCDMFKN
#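 Material: NR2E3–RetCOR corepressor complex / Amount: 1.35 nM GST-NR2E3 / Medium: Tris pH 7.5 / Compound: single nominal compound dose of 4.8 µM / Incubation: 5 h at 4 °C / Technique: TR-FRET, Eu(K)-anti-GST donor, streptavidin-D2 acceptor, ex 340, em 617/671 nm / Read-out basis: percent loss of FRET ratio relative to control wells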
# GAA850 FXN act: FXN promoter activators, primary screen, cell-based, luciferase luminescence, HEK293 lucGAA850. 360,000 compounds, 0.56% hits. activation, % at 6 µM. HEK293 lucGAA850 FXN promoter luciferase reporter, 24 h; percent of 10 µM SAHA response;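 active = activation above the average of all compounds screened plus 3 SD, cutoff fixed separately per campaign, cut at about 7.5% in these data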;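 also: 0% = DMSO wells and 100% = 10 µM SAHA wells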
# Env fusion inh: inhibitors of HIV-1 Env-driven cell-cell fusion, primary screen, HeLa-JRFL effector, CEM21 target cells, luciferase; inhibition, % at 12.3 µM; 360,000 compounds, 1.1% hits; AID 651610, 2012;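 active = mean replicate inhibition score of at least 50 and every replicate individually at or above 50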;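 also: 0% = plate neutral controls and 100% = maraviroc near 300 nM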
# V-ATPase pH: regulators of yeast V-ATPase proton pumping, primary screen, pHLuorin cytosolic pH fluorescence; S. cerevisiae; response, % at 10 µM; 350,000 compounds, 0.37% hits; AID 504577, 2011; in the data active = response mostly above about 7.3%, no sharp cut-off; inactive = mostly below about 5.4%; also: actives read high
# NR2E3 ag-2: NR2E3 agonists in two-hybrid cells, primary screen, cell-based, luminescence, CHO-S, Gal4-NCOR/VP16-NR2E3; luciferase; Photoreceptor-specific nuclear receptor (Homo sapiens), Q9Y5X4; 360,000 compounds, 0.35% hits; inhibition of corepressor binding, % at 3.98 µM; AID 602229, 2012;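 active = inhibition above the mean of all tested compounds plus 3 SD, cut at about 70% in these data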;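 also: 0% = DMSO with NR2E3 transfected cells and 100% = cells lacking NR2E3 construct; higher means lower luciferase signal from less NR2E3 corepressor binding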
# VATPase regulator: yeast V-ATPase proton pumping modulators, confirmation, S. cerevisiae, pH-sensitive GFP, second cherry-pick; S. cerevisiae pHLuorin cytosolic pH, V-ATPase proton transport; shares compounds with V-ATPase pH; AID 602197, 2012; 980 compounds, 2% hits; response, % at 10 µM; in the data active = response above about 24%;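 also: plate controls were vehicle wells for no effect and positive control wells for full effect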
# * = called active by the depositor; · = no result shown; [ ] = another dose, or the depositor's remark.
SMILES,GalR3 antagonist,NR2E3 ag-1,GAA850 FXN act,Env fusion inh,V-ATPase pH,NR2E3 ag-2,VATPase regulator
O=C(O)/C(=C\c1cccs1)Sc1nnc(-c2ccc(F)cc2)o1,-7.4,0.1,2.3,10.0,0.0,7.9,2.4
O=C(CN1C(=O)NC2(CCCC2)C1=O)NCCc1ccc(F)cc1,-1.5,·,-0.1,12.8,11.0*,-11.6,1.4
COn1c(SCc2cccc(Cl)c2)nc2ccccc2c1=O,-2.9,2.3,2.3,44.5,15.1*,16.2,-0.9
COCCCn1c(C(=O)NCCN2CCOCC2)cc2c(=O)n3cccc(C)c3nc21,1.8,1.1,1.5,0.8,8.2*,-32.0,7.0
CCOC(=O)c1c(C)[nH]c(C(=O)COC(=O)c2cnc(C)cn2)c1C,2.0,-3.7,4.8,-48.5,11.2*,9.7,1.7
Cc1noc(C)c1NC(=O)Nc1ccc2c(c1)C(=O)N(C)[C@H]1CC[C@@H](CC(=O)N(C)C)O[C@@H]1CO2,·,·,·,-4.3[16.7 µM],·,·,·
O=C(NCCc1cccs1)c1ccc(Cl)c(Cl)c1,-3.2,-2.4,4.9,-54.1,8.8*,-147.9,1.0
CC(C)NC(=O)Nc1ccc2c(c1)C(=O)N([C@@H](C)CO)C[C@@H](C)[C@@H](CN(C)C(=O)CCC(F)(F)F)OCCCC[C@H](C)O2,·,·,·,-17.3[16.7 µM],·,·,·
Cc1c(C)n2c3c(cccc13)CC2,10.5,1.1,0.7,-2.3,6.0*,-4.2,0.9
COc1ccc([N+](=O)[O-])cc1N(CC(=O)N1CCN(Cc2ccccc2)CC1)S(C)(=O)=O,-6.9,7.1,3.5,6.6,8.8*,19.7,0.3
C[C@H]1CCCCO[C@@H](CN(C)S(=O)(=O)c2ccc(F)cc2)[C@@H](C)CN([C@@H](C)CO)C(=O)c2cc(NS(=O)(=O)c3ccc(F)cc3)ccc2O1,·,·,·,26.6[16.7 µM],·,·,·
O=C(c1cc(Cl)nc2ccccc12)N1CCN(S(=O)(=O)c2ccccc2[N+](=O)[O-])CC1,1.0,-0.9,-0.4,-22.8,14.5*,6.7,1.5
COc1cccc(CNC(=O)C2CCN(S(=O)(=O)c3ccc4c(c3)CC(C)N4C(=O)C3CC3)CC2)c1 (stereo not drawn),-6.9,0.9,1.4,10.6,-1.5,0.6,·
O=C(CCCSc1nnc(SCCCC(=O)c2ccc(F)cc2)s1)c1ccc(F)cc1,-3.5,-1.5,-1.7,59.7*,-3.3,18.8,1.3
CN(C)c1ccc(C#Cc2ccc3cc(CCO)oc(=O)c3c2)cc1,·,-104.3,4.2,·,-1.7,-127.7,·
CCNc1nnc(CCn2nc(C)c(Br)c2C)s1,-4.9,1.0,2.7,7.5,17.5*,7.8,0.7
Cc1ccc(-c2csc3ncnc(SCC(=O)Nc4nnc(C)s4)c23)cc1,-3.0,1.7,-2.1,-3.1,-0.1,-8.6,·
C[C@H](CO)N1C[C@H](C)[C@@H](CN(C)Cc2ccc(-c3ccccc3)cc2)Oc2ccc(NC(=O)Cc3ccccc3)cc2C1=O,·,·,·,-7.9[16.7 µM],·,·,·
CCOCCOC(=O)c1[nH]c2c(c1C)C(=O)CC(c1ccc(OC)c(OC)c1)C2 (stereo not drawn),-1.3,3.5,-0.3,15.7,0.3,-2.6,·
COc1ccc(C(=O)Oc2c(CN3CCOCC3)cc(Cl)c3cccnc23)cc1,-4.4,4.9,0.4,·,2.8,-30.8,·
C[C@H]1CCCCO[C@@H](CN(C)S(=O)(=O)c2cccs2)[C@@H](C)CN([C@@H](C)CO)C(=O)c2cc(NC(=O)Nc3ccc(F)cc3)ccc2O1,·,·,·,2.4[16.7 µM],·,·,·
C[C@@H]1CCCCO[C@@H](CN(C)C(=O)C2CCCCC2)[C@@H](C)CN([C@H](C)CO)C(=O)c2cc(NC(=O)c3ccncc3)ccc2O1,·,·,·,-0.1[16.7 µM],·,·,·
c1ccc(CN(Cc2ccccc2)C(c2ccnc3ccccc23)c2nnnn2-c2ccc3c(c2)OCCO3)cc1 (stereo not drawn),-6.1,·,·,22.4,·,-10.8,·
O=C(Nc1ccn(Cc2c(F)c(F)cc(F)c2F)n1)c1ccc(COc2ccccc2Cl)cc1,·,-4.2,-2.9,·,-0.2,-96.4,·
CCCCCOC(=O)C1=C(C)NC(=O)NC1c1ccccc1 (stereo not drawn),-4.1,·,-0.7,16.9,11.7*,6.7,6.1
SMILES,GalR3 antagonist,NR2E3 ag-1,GAA850 FXN act,Env fusion inh,V-ATPase pH,NR2E3 ag-2,VATPase regulator
COC(=O)c1ccc(CNC(=O)c2ccc3c(c2)S(=O)(=O)N=C2CCCCCN23)cc1,-5.1,-0.1,1.4,·,10.9*,18.3,-1.1
CC(C)NC(=O)Nc1ccc2c(c1)C(=O)N([C@@H](C)CO)C[C@@H](C)[C@H](CN(C)S(=O)(=O)c1cccs1)O2,·,·,·,12.8[16.7 µM],·,·,·
CCOc1ccccc1N(CC(=O)Nc1cccnc1)S(=O)(=O)c1ccc(C)cc1,-4.7,2.2,-1.8,1.1,9.9*,6.0,6.3
CC1Cc2ccccc2N1S(=O)(=O)c1cccc(C(=O)NCCCn2ccnc2)c1 (stereo not drawn),-4.3,-1.0,2.9,2.9,10.1*,-6.0,-0.7
Nc1nc(NCc2ccco2)nc(N2CCCCCC2)c1[N+](=O)[O-],-8.1,-3.6,4.3,·,22.6*,25.3,1.2
[N-]=[N+]=NCCCNC(=O)Nc1ccccc1,·,·,·,-4.1[16.7 µM],·,·,·
C[C@@H]1CN([C@H](C)CO)C(=O)c2cc(NC(=O)c3ccncc3)ccc2O[C@@H](C)CCCCO[C@@H]1CN(C)Cc1ccc(C(=O)O)cc1,·,·,·,8.9[16.7 µM],·,·,·
COc1cccc(S(=O)(=O)N2CCC3(CC2)CN(C(=O)Nc2cccc(F)c2)[C@H](CO)c2[nH]c4cc(OC)ccc4c23)c1,·,·,·,21.7[16.7 µM],·,·,·
Cc1nnc(SCC(=O)N2CCCCCC2)n(N)c1=O,-0.1,-1.4,1.8,-6.3,8.0*,25.1,-3.0
Cc1ccc(-c2nc(N)n(S(=O)(=O)c3ccc(C)cc3)n2)cc1,-1.2,3.1,1.7,-7.5,8.7*,-8.7,-0.9
C[C@@H]1CN([C@@H](C)CO)C(=O)c2cc(NC(=O)CCCN(C)C)ccc2O[C@H]1CN(C)C(=O)Nc1ccc(F)cc1,·,·,·,1.9[16.7 µM],·,·,·
Cc1ccccc1-c1ccc2c(c1)O[C@@H](CN(C)CC1CC1)[C@@H](C)CN([C@@H](C)CO)S2(=O)=O,·,·,·,0.8[16.7 µM],·,·,·
C[C@@H]1CCCCO[C@@H](CN(C)C(=O)c2ccncc2)[C@H](C)CN([C@@H](C)CO)C(=O)c2cc(NC(=O)c3ccncc3)ccc2O1,·,·,·,-6.3[16.7 µM],·,·,·
O=C(CN(CC1CCCO1)C(=O)CNS(=O)(=O)c1ccc(Cl)cc1)NCCc1ccccc1 (stereo not drawn),-0.5,4.1,-1.2,·,23.4*,-0.9,0.2
CCCCn1c(=O)c(C(=O)OCC)c(O)c2ccccc21,-4.2,-0.1,-0.2,-70.5,9.8*,2.3,2.9
CCOC(=O)COn1c(=O)c[n+]([O-])c2ccccc21,1.2,1.2,0.5,-35.0,15.3*,-24.5,-0.6
COc1ccccc1C/C(N)=N/OC(=O)c1ccc2c(c1)OCO2,-3.3,-0.7,1.8,-15.3,8.5*,-58.9,3.2

# From PubChem
